This note sets out measurements from ChEMBL document CHEMBL1944565, “Exploration of α-aminophosphonate N-derivatives as novel, potent and selective inhibitors of protein tyrosine phosphatases” (Eur J Med Chem, 2012).

Chain of Tyrosine-protein phosphatase non-receptor type 6 (P29350 whole entry): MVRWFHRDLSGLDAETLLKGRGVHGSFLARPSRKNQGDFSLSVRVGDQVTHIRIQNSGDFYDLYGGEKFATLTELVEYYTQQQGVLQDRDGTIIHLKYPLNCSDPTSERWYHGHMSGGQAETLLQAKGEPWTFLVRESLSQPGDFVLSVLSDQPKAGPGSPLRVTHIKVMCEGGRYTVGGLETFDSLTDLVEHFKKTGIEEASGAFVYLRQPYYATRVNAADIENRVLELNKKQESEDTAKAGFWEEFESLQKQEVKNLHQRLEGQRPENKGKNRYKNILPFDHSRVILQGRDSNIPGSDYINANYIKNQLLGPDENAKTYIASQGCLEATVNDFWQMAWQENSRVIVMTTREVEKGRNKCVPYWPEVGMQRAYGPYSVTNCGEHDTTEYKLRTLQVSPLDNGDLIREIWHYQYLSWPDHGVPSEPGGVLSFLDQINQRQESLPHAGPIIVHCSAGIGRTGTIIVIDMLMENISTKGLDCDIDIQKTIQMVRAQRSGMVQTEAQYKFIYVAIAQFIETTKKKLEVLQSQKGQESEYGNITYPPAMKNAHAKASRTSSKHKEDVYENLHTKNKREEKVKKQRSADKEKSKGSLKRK

The target of the first assay is T1, Tyrosine-protein phosphatase non-receptor type 1 (Homo sapiens, UniProt P18031).
T1 sequence (P18031 whole entry): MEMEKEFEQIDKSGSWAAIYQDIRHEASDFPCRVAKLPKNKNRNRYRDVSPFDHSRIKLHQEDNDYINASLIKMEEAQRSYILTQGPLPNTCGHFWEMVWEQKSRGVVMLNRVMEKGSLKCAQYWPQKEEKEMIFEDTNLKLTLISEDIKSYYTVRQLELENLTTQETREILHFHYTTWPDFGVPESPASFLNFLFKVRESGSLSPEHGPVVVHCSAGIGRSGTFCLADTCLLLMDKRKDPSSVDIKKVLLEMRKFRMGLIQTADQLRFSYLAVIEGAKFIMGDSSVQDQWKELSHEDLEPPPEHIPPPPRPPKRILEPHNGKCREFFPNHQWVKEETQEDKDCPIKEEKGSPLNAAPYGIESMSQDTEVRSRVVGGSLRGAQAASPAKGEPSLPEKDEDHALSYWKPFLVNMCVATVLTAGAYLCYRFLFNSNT
Nature of the assay: Inhibition of human PTP1B using p-nitrophenol phosphate as substrate incubated for 35 mins prior to substrate addition measured after 30 mins by spectrophotometry. In outline: (§1)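 Recombinant human phosphatase, expressed and purified, in 20 mM MOPS pH 7.2 with 50 mM NaCl. Preincubated with inhibitor at various concentrations for 35 min at 37 °C. p-NPP (0.1 M stock) added and reaction run about 30 min, then stopped with 2 M NaOH.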
As for `CCOP(=O)(O)C(N[C@@H](Cc1ccccc1)C(=O)O)c1ccccc1O` (stereo partly specified), the IC50 was more than 10 mM.
Consider `CCOP(=O)(O)C(N[C@@H](CS)C(=O)O)c1ccccc1O` (stereo partly specified), for which the IC50 is more than 10 mM.
`CCOP(=O)(OCC)[C@H](Nc1ccc(Br)cc1)c1ccccc1O` yielded an IC50 of 0.0917 mM.
The compound `CCOP(=O)(O)C(NCCCNC(c1ccccc1O)P(=O)(O)OCC)c1ccccc1O` (stereo unspecified) registered an IC50 of more than 10 mM.
Still for that read-out and setting: to `CCOP(=O)(OCC)[C@H](Nc1ccc(Cl)cc1)c1ccccc1O` belongs 0.373 mM.
On to `CCOP(=O)(O)C(N[C@@H](Cc1c[nH]c2ccccc12)C(=O)O)c1ccccc1O` (stereo partly specified), for which the IC50 is more than 10 mM.
The compound `CCOP(=O)(O)C(N[C@H](C(=O)O)[C@@H](C)O)c1ccccc1O` (stereo partly specified) returned an IC50 of more than 10 mM.
On the same count and under the same terms, to `CCOP(=O)(O)C(NCCCCCCNC(c1ccccc1O)P(=O)(O)OCC)c1ccccc1O` (stereo unspecified) belongs more than 10 mM.

A further assay has as its target T2, Tyrosine-protein phosphatase non-receptor type 2 (Homo sapiens, UniProt P17706).
T2 sequence (P17706 whole entry): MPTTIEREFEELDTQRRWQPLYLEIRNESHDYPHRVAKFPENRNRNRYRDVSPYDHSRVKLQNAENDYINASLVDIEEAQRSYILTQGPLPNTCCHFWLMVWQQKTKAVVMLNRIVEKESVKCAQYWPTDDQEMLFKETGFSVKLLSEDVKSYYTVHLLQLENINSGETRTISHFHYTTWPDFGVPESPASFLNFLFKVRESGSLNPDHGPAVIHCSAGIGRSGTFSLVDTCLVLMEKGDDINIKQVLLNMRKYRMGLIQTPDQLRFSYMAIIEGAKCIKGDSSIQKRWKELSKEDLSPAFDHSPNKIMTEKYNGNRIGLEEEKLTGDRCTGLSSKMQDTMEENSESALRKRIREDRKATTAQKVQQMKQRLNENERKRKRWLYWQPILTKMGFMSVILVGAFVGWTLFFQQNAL
Nature of the assay: Inhibition of human TCPTP using p-nitrophenol phosphate as substrate incubated for 35 mins prior to substrate addition measured after 30 mins by spectrophotometry. An outline of the steps: as §1
Take `CCOP(=O)(O)C(N[C@@H](Cc1ccccc1)C(=O)O)c1ccccc1O` (stereo partly specified): the IC50 is more than 10 mM.
As to `CCOP(=O)(O)C(N[C@@H](CS)C(=O)O)c1ccccc1O` (stereo partly specified), the IC50 was more than 10 mM.
Regarding `CCOP(=O)(OCC)[C@H](Nc1ccc(Br)cc1)c1ccccc1O`, the concentration for half-maximal inhibition (IC50) is 0.0511 mM. That is a double-digit micromolar value.
As for `CCOP(=O)(O)C(NCCCNC(c1ccccc1O)P(=O)(O)OCC)c1ccccc1O` (stereo unspecified), the IC50 is more than 10 mM.
Regarding `CCOP(=O)(OCC)[C@H](Nc1ccc(Cl)cc1)c1ccccc1O`, the IC50 turned out to be 0.627 mM.
On to `CCOP(=O)(O)C(N[C@@H](Cc1c[nH]c2ccccc12)C(=O)O)c1ccccc1O` (stereo partly specified), for which the IC50 was more than 10 mM.
`CCOP(=O)(O)C(N[C@H](C(=O)O)[C@@H](C)O)c1ccccc1O` (stereo partly specified) yielded a concentration for half-maximal inhibition (IC50) of more than 10 mM.
Same read-out and setting: with `CCOP(=O)(O)C(NCCCCCCNC(c1ccccc1O)P(=O)(O)OCC)c1ccccc1O` (stereo unspecified) the figure was more than 10 mM.

In a further assay the target is T3, Tyrosine-protein phosphatase non-receptor type 9 (Homo sapiens, UniProt P43378).
T3 sequence (P43378 whole entry): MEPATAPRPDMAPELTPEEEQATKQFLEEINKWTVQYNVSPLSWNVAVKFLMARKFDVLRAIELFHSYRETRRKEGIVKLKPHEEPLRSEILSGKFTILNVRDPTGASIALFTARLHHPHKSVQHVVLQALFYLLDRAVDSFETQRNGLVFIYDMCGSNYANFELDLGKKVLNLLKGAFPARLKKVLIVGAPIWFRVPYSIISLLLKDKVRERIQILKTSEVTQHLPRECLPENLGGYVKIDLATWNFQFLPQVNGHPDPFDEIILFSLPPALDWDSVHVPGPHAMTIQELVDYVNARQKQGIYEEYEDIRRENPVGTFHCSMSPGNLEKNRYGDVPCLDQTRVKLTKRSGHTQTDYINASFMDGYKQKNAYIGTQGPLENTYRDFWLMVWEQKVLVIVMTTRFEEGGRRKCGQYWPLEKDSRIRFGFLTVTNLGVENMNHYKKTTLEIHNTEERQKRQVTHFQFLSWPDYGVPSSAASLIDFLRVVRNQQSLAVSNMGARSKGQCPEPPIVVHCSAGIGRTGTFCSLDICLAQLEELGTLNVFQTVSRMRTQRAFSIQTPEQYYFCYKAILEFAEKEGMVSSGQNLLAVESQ
Nature of the assay: Inhibition of human PTP-MEG2 using p-nitrophenol phosphate as substrate incubated for 35 mins prior to substrate addition measured after 30 mins by spectrophotometry. An outline of the steps:
as §1
Turning to `CCOP(=O)(O)C(N[C@@H](Cc1ccccc1)C(=O)O)c1ccccc1O` (stereo partly specified), the IC50 was more than 10 mM.
Same read-out and setting: with `CCOP(=O)(O)C(N[C@@H](CS)C(=O)O)c1ccccc1O` (stereo partly specified) the figure was more than 10 mM.
The compound `CCOP(=O)(OCC)[C@H](Nc1ccc(Br)cc1)c1ccccc1O` registered a 50% inhibitory concentration (IC50) of 0.173 mM.
The compound `CCOP(=O)(O)C(NCCCNC(c1ccccc1O)P(=O)(O)OCC)c1ccccc1O` (stereo unspecified) displayed a half-inhibitory concentration (IC50) of more than 10 mM.
Still for that read-out and setting: to `CCOP(=O)(OCC)[C@H](Nc1ccc(Cl)cc1)c1ccccc1O` belongs 0.347 mM; to `CCOP(=O)(O)C(N[C@@H](Cc1c[nH]c2ccccc12)C(=O)O)c1ccccc1O` (stereo partly specified), more than 10 mM; to `CCOP(=O)(O)C(N[C@H](C(=O)O)[C@@H](C)O)c1ccccc1O` (stereo partly specified), more than 10 mM.
The compound `CCOP(=O)(O)C(NCCCCCCNC(c1ccccc1O)P(=O)(O)OCC)c1ccccc1O` (stereo unspecified) registered an IC50 of more than 10 mM.

Another assay addresses Tyrosine-protein phosphatase non-receptor type 6 (Homo sapiens, UniProt P29350). Briefly: Inhibition of human SHP1 using p-nitrophenol phosphate as substrate incubated for 35 mins prior to substrate addition measured after 30 mins by spectrophotometry. In outline: as §1
In the case of `CCOP(=O)(O)C(N[C@@H](Cc1ccccc1)C(=O)O)c1ccccc1O` (stereo partly specified), the IC50 is more than 10 mM.
In turn, `CCOP(=O)(O)C(N[C@@H](CS)C(=O)O)c1ccccc1O` (stereo partly specified) gave an IC50 of more than 10 mM.
In turn, `CCOP(=O)(OCC)[C@H](Nc1ccc(Br)cc1)c1ccccc1O` had an IC50 of more than 10 mM.
Take `CCOP(=O)(O)C(NCCCNC(c1ccccc1O)P(=O)(O)OCC)c1ccccc1O` (stereo unspecified): the IC50 is more than 10 mM.
The same measure, in the same setting: to `CCOP(=O)(OCC)[C@H](Nc1ccc(Cl)cc1)c1ccccc1O` belongs more than 10 mM; to `CCOP(=O)(O)C(N[C@@H](Cc1c[nH]c2ccccc12)C(=O)O)c1ccccc1O` (stereo partly specified), more than 10 mM; to `CCOP(=O)(O)C(N[C@H](C(=O)O)[C@@H](C)O)c1ccccc1O` (stereo partly specified), more than 10 mM.
Compound `CCOP(=O)(O)C(NCCCCCCNC(c1ccccc1O)P(=O)(O)OCC)c1ccccc1O` (stereo unspecified) had an IC50 of more than 10 mM.

A further assay addresses T4, Tyrosine-protein phosphatase non-receptor type 11 (Homo sapiens, UniProt Q06124).
T4 sequence (Q06124 whole entry): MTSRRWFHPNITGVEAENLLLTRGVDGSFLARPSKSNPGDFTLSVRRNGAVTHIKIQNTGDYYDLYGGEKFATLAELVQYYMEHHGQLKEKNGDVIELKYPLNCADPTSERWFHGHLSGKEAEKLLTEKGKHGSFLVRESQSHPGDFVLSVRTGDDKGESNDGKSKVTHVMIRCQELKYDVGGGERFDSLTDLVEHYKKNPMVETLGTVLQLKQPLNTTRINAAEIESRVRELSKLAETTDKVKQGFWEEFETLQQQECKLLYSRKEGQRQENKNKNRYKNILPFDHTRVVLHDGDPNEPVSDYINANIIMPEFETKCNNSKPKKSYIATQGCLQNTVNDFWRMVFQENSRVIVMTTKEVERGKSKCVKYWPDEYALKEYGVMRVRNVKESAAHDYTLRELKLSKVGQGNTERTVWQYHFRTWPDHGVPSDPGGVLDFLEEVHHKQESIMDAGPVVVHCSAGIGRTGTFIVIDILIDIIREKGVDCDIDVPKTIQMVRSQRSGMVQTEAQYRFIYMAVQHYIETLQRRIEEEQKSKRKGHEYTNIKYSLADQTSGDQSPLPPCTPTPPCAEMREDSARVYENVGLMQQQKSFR
Briefly: Inhibition of human SHP2 using p-nitrophenol phosphate as substrate incubated for 35 mins prior to substrate addition measured after 30 mins by spectrophotometry. In outline:
as §1
For `CCOP(=O)(O)C(N[C@@H](Cc1ccccc1)C(=O)O)c1ccccc1O` (stereo partly specified), the IC50 is more than 10 mM.
Turning to `CCOP(=O)(O)C(N[C@@H](CS)C(=O)O)c1ccccc1O` (stereo partly specified), the 50% inhibitory concentration (IC50) is more than 10 mM.
`CCOP(=O)(OCC)[C@H](Nc1ccc(Br)cc1)c1ccccc1O` returned an IC50 of more than 10 mM.
On to `CCOP(=O)(O)C(NCCCNC(c1ccccc1O)P(=O)(O)OCC)c1ccccc1O` (stereo unspecified), for which the IC50 is more than 10 mM.
Regarding `CCOP(=O)(OCC)[C@H](Nc1ccc(Cl)cc1)c1ccccc1O`, the IC50 is more than 10 mM.
In turn, `CCOP(=O)(O)C(N[C@@H](Cc1c[nH]c2ccccc12)C(=O)O)c1ccccc1O` (stereo partly specified) displayed a 50% inhibitory concentration (IC50) of more than 10 mM.
As for `CCOP(=O)(O)C(N[C@H](C(=O)O)[C@@H](C)O)c1ccccc1O` (stereo partly specified), the IC50 was more than 10 mM.
`CCOP(=O)(O)C(NCCCCCCNC(c1ccccc1O)P(=O)(O)OCC)c1ccccc1O` (stereo unspecified) returned an IC50 of more than 10 mM.

The next assay concerns the target T5, Tyrosine-protein phosphatase non-receptor type 1 (Homo sapiens) (UniProt P18031).
T5 sequence (whole entry): T1 sequence (P18031 whole entry)
Compound `CCOP(=O)(OCC)[C@H](Nc1ccc(Br)cc1)c1ccccc1O` came in with a Kic of 96.3 µM.
